Test results: ChEMBL document CHEMBL3526002, “Tissue distribution and identification of radioactivity components at elimination phase after oral administration of [¹⁴C]CS-1036, an α-amylase inhibitor, to rats” (Drug Metab Dispos, 2013)

Columns and labels:
Format in all cases: ADME, organism-based
Design in all cases: dose 5 mg/kg, dosed compound name [14C]CS-1036, route oral
Conditions in all cases: in vivo
Small intestine [1] = experiment: Drug uptake in albino F344/DuCrlCrlj rat small intestine at 5 mg/kg, po after 336 hrs by liquid scintillation counting
Harderian gland [2] = experiment: Drug uptake in albino F344/DuCrlCrlj rat harderian gland assessed as ng equivalent of CS-1036 at 5 mg/kg, po after 336 hrs by liquid scintillation counting
Zone of skin [3] = experiment: Drug uptake in albino F344/DuCrlCrlj rat skin at 5 mg/kg, po after 1 hr by liquid scintillation counting
Liver = experiment: Drug uptake in albino F344/DuCrlCrlj rat liver assessed as ng equivalent of CS-1036 at 5 mg/kg, po after 72 hrs by liquid scintillation counting
[4] = Drug uptake in albino F344/DuCrlCrlj rat bone marrow at 5 mg/kg, po after 168 hrs by liquid scintillation counting
[5] = Drug uptake in albino F344/DuCrlCrlj rat urinary bladder assessed as ng equivalent of CS-1036 at 5 mg/kg, po after 72 hrs by liquid scintillation counting
Large intestine [6] = experiment: Drug uptake in albino F344/DuCrlCrlj rat large intestine assessed as ng equivalent of CS-1036 at 5 mg/kg, po after 1 hr by liquid scintillation counting
Cerebellum [7] = experiment: Drug uptake in albino F344/DuCrlCrlj rat cerebellum assessed as ng equivalent of CS-1036 at 5 mg/kg, po after 72 hrs by liquid scintillation counting
Adrenal gland [8] = experiment: Drug uptake in albino F344/DuCrlCrlj rat adrenal gland assessed as ng equivalent of CS-1036 at 5 mg/kg, po after 24 hrs by liquid scintillation counting
Lung [9] = experiment: Drug uptake in albino F344/DuCrlCrlj rat lung at 5 mg/kg, po after 8 hrs by liquid scintillation counting
Harderian gland [10] = experiment: Drug uptake in albino F344/DuCrlCrlj rat harderian gland at 5 mg/kg, po after 24 hrs by liquid scintillation counting
[11] = Drug uptake in albino F344/DuCrlCrlj rat mandibular gland assessed as ng equivalent of CS-1036 at 5 mg/kg, po after 4 hrs by liquid scintillation counting
Adrenal gland [12] = experiment: Drug uptake in albino F344/DuCrlCrlj rat adrenal gland at 5 mg/kg, po after 72 hrs by liquid scintillation counting
Thymus = experiment: Drug uptake in albino F344/DuCrlCrlj rat thymus assessed as ng equivalent of CS-1036 at 5 mg/kg, po after 1 hr by liquid scintillation counting
Zone of skin [13] = experiment: Drug uptake in albino F344/DuCrlCrlj rat skin at 5 mg/kg, po after 4 hrs by liquid scintillation counting
[14] = Drug uptake in albino F344/DuCrlCrlj rat urinary bladder assessed as ng equivalent of CS-1036 at 5 mg/kg, po after 336 hrs by liquid scintillation counting
Large intestine [15] = experiment: Drug uptake in albino F344/DuCrlCrlj rat large intestine at 5 mg/kg, po after 8 hrs by liquid scintillation counting
Aorta = experiment: Drug uptake in albino F344/DuCrlCrlj rat aorta assessed as ng equivalent of CS-1036 at 5 mg/kg, po after 1 hr by liquid scintillation counting
Small intestine [16] = experiment: Drug uptake in albino F344/DuCrlCrlj rat small intestine assessed as ng equivalent of CS-1036 at 5 mg/kg, po after 24 hrs by liquid scintillation counting
[17] = Drug uptake in albino F344/DuCrlCrlj rat bone marrow at 5 mg/kg, po after 1 hr by liquid scintillation counting
Cerebrum = experiment: Drug uptake in albino F344/DuCrlCrlj rat cerebrum assessed as ng equivalent of CS-1036 at 5 mg/kg, po after 24 hrs by liquid scintillation counting
How it was run: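 Single oral [14C]CS-1036 at 5 mg/kg was given to male rats (159–167 g; n = 3). Cerebrum was collected after aortic bleeding at 1, 4, 8, 24, 72, 168 or 336 h, weighed, and homogenized in 2 volumes of saline. A 0.5 ml aliquot was solubilized in Soluene-350 and counted by LSC with external-standard correction. Results are in ng equivalent/g tissue from specific activity and sample weight.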

Pancreas [18] = experiment: Drug uptake in albino F344/DuCrlCrlj rat pancreas at 5 mg/kg, po after 24 hrs by liquid scintillation counting
Cerebellum [19] = experiment: Drug uptake in albino F344/DuCrlCrlj rat cerebellum assessed as ng equivalent of CS-1036 at 5 mg/kg, po after 24 hrs by liquid scintillation counting
Stomach [20] = experiment: Drug uptake in albino F344/DuCrlCrlj rat stomach assessed as ng equivalent of CS-1036 at 5 mg/kg, po after 1 hr by liquid scintillation counting
[21] = Drug uptake in albino F344/DuCrlCrlj rat pituitary gland at 5 mg/kg, po after 24 hrs by liquid scintillation counting
Stomach [22] = experiment: Drug uptake in albino F344/DuCrlCrlj rat stomach at 5 mg/kg, po after 72 hrs by liquid scintillation counting
Adrenal gland [23] = experiment: Drug uptake in albino F344/DuCrlCrlj rat adrenal gland assessed as ng equivalent of CS-1036 at 5 mg/kg, po after 4 hrs by liquid scintillation counting
[24] = Drug uptake in albino F344/DuCrlCrlj rat trachea at 5 mg/kg, po after 4 hrs by liquid scintillation counting
Cerebellum [25] = experiment: Drug uptake in albino F344/DuCrlCrlj rat cerebellum at 5 mg/kg, po after 1 hr by liquid scintillation counting
[26] = Drug uptake in albino F344/DuCrlCrlj rat testis at 5 mg/kg, po after 336 hrs by liquid scintillation counting
Spleen = experiment: Drug uptake in albino F344/DuCrlCrlj rat spleen at 5 mg/kg, po after 168 hrs by liquid scintillation counting
Cerebellum [27] = experiment: Drug uptake in albino F344/DuCrlCrlj rat cerebellum at 5 mg/kg, po after 8 hrs by liquid scintillation counting
Zone of skin [28] = experiment: Drug uptake in albino F344/DuCrlCrlj rat skin assessed as ng equivalent of CS-1036 at 5 mg/kg, po after 168 hrs by liquid scintillation counting
Pancreas [29] = experiment: Drug uptake in albino F344/DuCrlCrlj rat pancreas assessed as ng equivalent of CS-1036 at 5 mg/kg, po after 336 hrs by liquid scintillation counting
Large intestine [30] = experiment: Drug uptake in albino F344/DuCrlCrlj rat large intestine assessed as ng equivalent of CS-1036 at 5 mg/kg, po after 24 hrs by liquid scintillation counting
Lung [31] = experiment: Drug uptake in albino F344/DuCrlCrlj rat lung at 5 mg/kg, po after 168 hrs by liquid scintillation counting
Large intestine [32] = experiment: Drug uptake in albino F344/DuCrlCrlj rat large intestine assessed as ng equivalent of CS-1036 at 5 mg/kg, po after 8 hrs by liquid scintillation counting

Radiolabel recovery (Small intestine [1]): 6.54 ngequiv/g
Radiolabel recovery (Harderian gland [2]): 2.33 ngequiv/g
Radiolabel recovery (Zone of skin [3]): 38.3 ngequiv/g
Radiolabel recovery (Liver): 629 ngequiv/g
Radiolabel recovery [4]: 47 ngequiv/g
Radiolabel recovery [5]: 6.8 ngequiv/g
Radiolabel recovery (Large intestine [6]): 1080 ngequiv/g
Radiolabel recovery (Cerebellum [7]): 6.4 ngequiv/g
Radiolabel recovery (Adrenal gland [8]): 20.2 ngequiv/g
Radiolabel recovery (Lung [9]): 64.8 ngequiv/g
Radiolabel recovery (Harderian gland [10]): 290 ngequiv/g
Radiolabel recovery [11]: 9.2 ngequiv/g
Radiolabel recovery (Adrenal gland [12]): 99.7 ngequiv/g
Radiolabel recovery (Thymus): 2.1 ngequiv/g
Radiolabel recovery (Zone of skin [13]): 33 ngequiv/g
Radiolabel recovery [14]: 5.5 ngequiv/g
Radiolabel recovery (Large intestine [15]): 7770 ngequiv/g
Radiolabel recovery (Aorta): 15.9 ngequiv/g
Radiolabel recovery (Small intestine [16]): 7.5 ngequiv/g
Radiolabel recovery [17]: 34.9 ngequiv/g
Radiolabel recovery (Cerebrum): 1.5 ngequiv/g
Radiolabel recovery (Pancreas [18]): 310 ngequiv/g
Radiolabel recovery (Cerebellum [19]): 2.3 ngequiv/g
Radiolabel recovery (Stomach [20]): 640 ngequiv/g
Radiolabel recovery [21]: 70.8 ngequiv/g
Radiolabel recovery (Stomach [22]): 49 ngequiv/g
Radiolabel recovery (Adrenal gland [23]): 8.6 ngequiv/g
Radiolabel recovery [24]: 31.1 ngequiv/g
Radiolabel recovery (Cerebellum [25]): 9.35 ngequiv/g
Radiolabel recovery [26]: 6.02 ngequiv/g
Radiolabel recovery (Spleen): 18.3 ngequiv/g
Radiolabel recovery (Cerebellum [27]): 8.3 ngequiv/g
Radiolabel recovery (Zone of skin [28]): 23.9 ngequiv/g
Radiolabel recovery (Pancreas [29]): 11.2 ngequiv/g
Radiolabel recovery (Large intestine [30]): 138 ngequiv/g
Radiolabel recovery (Lung [31]): 17.2 ngequiv/g
Radiolabel recovery (Large intestine [32]): 8000 ngequiv/g
SMILES: C[C@H]1O[C@@H](O[C@H]2[C@H](O)[C@@H](O)[C@@H](O[14C@H]3[14C@H](O)[14CH2]N[14C@@H]3[14CH2]O)O[C@@H]2CO)[C@H](O)[C@@H](O)[C@@H]1O
